Here are results for 72 molecules from ChEMBL document CHEMBL1125163, “Evolution of a series of peptidoleukotriene antagonists: synthesis and structure-activity relationships of 1,6-disubstituted indoles and indazoles” (J Med Chem, 1990).

The structures appear in SMILES notation. Calls of active or inactive are those of the source. The rule behind the calls is not given here.

System in one data set: not listed separately
Kind of data set: pKB value of the compound.
Details: not given
In short, it runs like this: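 Guinea pig tracheal strips at 37 °C in Krebs buffer. Cumulative LTE4 concentration-response curves were built in log increments, with responses expressed as % of the maximum to 30 µM carbachol. Antagonist was incubated 30 min before the curve, with vehicle on paired controls. EC50 came from linear regression. KB = [antagonist]/(dose ratio − 1) by the Furchgott method. One curve per tissue.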
In general, pKB refers to the KB on a negative log10 scale, so that one unit is a factor of ten. `CCCc1c(OCc2ccc(C(=O)O)cc2OC)ccc(C(C)=O)c1O` gave a pKB of 6.4.

As to `CCCCCCOc1ccc(COc2ccccc2C(=O)O)cc1`, the pKB was 5.1.

The species entered for another data set is Cavia porcellus. Kind of data set: Percent inhibition of the BaCl2 - induced contraction of guinea pig tracheal spirals at concentration of 100 uM. It is filed as functional. The following applies: Trachea. In short, it runs like this:
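Guinea pig tracheal strips contracted with barium chloride. Compound was tested at 100 µM, and the read-out is percent inhibition of the BaCl2-induced contraction.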
The inhibition is the drop in the measured response relative to a control, in per cent. Consider `COc1cc(C(=O)O)ccc1Cn1ncc2ccc(NC(=O)OC3CCCC3)cc21`, for which the inhibition at 100 µM came out at 44%.

A further data set is filed under the species Cavia porcellus. Briefly: Percent inhibition of the LTE4- induced contraction of guinea pig tracheal spirals at concentration of 10 uM; Not significant. In kind it is functional. To be noted: Trachea. The essentials:
(§1)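 Guinea pig trachea cut into spiral strips, each trachea split into paired sections. Tissue bath at 37 °C in modified Krebs buffer gassed with 95% O2/5% CO2, 2 g resting tension, 60 min stabilization. After reproducible responses to 10 nM LTE4, compound was added for 10 min, then LTE4 challenge repeated. Percent inhibition is the 2nd vs 3rd response, adjusted by subtracting the vehicle-treated paired section. Paired t test, p < 0.05.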
`CCCCCC(=O)Nc1cccc2cnn(Cc3ccc(C(=O)O)cc3OC)c12`: the inhibition entry is “inactive”.

For the next data set, the species on record is Cavia porcellus. Kind of data set: Percent inhibition of the LTE4- induced contraction of guinea pig tracheal spirals at the concentration of 0.33 uM. It is filed as functional. To be noted: Trachea. The essentials: as §1
In the case of `CCC(C(=O)Nc1ccc2ccn(Cc3ccc(C(=O)O)cc3OC)c2c1)C1CCCCC1` (configuration not stated), at 0.33 µM the inhibition was 18%.

`COc1cc(C(=O)O)ccc1Cn1ccc2ccc(NC(=O)OC(C)C)cc21` showed an inhibition at 0.33 µM of 24%.

As for `COc1cc(C(=O)O)ccc1Cn1ccc2ccc(NC(=O)CC3CCCCC3)cc21`, the inhibition at 0.33 µM amounted to 53%.

For `CCC(CC)OC(=O)Nc1ccc2ccn(Cc3ccc(C(=O)O)cc3OC)c2c1`, testing at 0.33 µM gave an inhibition of 31%.

Another data set is filed under the species Cavia porcellus. Kind of data set: Percent inhibition of the LTE4- induced contraction of guinea pig tracheal spirals at the concentration of 1.0 uM. In kind it is functional. The following applies: Trachea. The essentials: as §1
Take `COc1cc(C(=O)O)ccc1Cn1ccc2ccc(NC(=O)C(c3ccccc3)C3CCCC3)cc21` (configuration not stated): the inhibition at 1 µM was found to be 27%.

The molecule `COc1cc(C(=O)O)ccc1Cn1ccc2ccc(NC(=O)OC3CC=CCC3)cc21` (configuration not stated) yielded an inhibition at 1 µM of 47%.

With `CCCC(C(=O)Nc1ccc2ccn(Cc3ccc(C(=O)O)cc3OC)c2c1)C1CCCC1` (configuration not stated), the inhibition at 1 µM turned out to be 62%.

With `CCCCCCOC(=O)Nc1ccc2ccn(Cc3ccc(C(=O)O)cc3OC)c2c1`, the inhibition at 1 µM was 30%.

The species named for another data set is Cavia porcellus. Kind of data set: Percent inhibition of the LTE4- induced contraction of guinea pig tracheal spirals at the concentration of 3.3 uM. It is filed as functional. To be noted: Trachea. In short, it runs like this: as §1
For the molecule `COc1cc(C(=O)O)ccc1Cn1ccc2ccc(NC(=O)C(OC)c3ccccc3)cc21` (configuration not stated), the inhibition at 3.3 µM came out at 52%.

Molecule `COc1cc(C(=O)O)ccc1Cn1ccc2ccc(NC(=O)NC3CCCCC3)cc21` showed an inhibition at 3.3 µM of 34%.

`COc1cc(C(=O)O)ccc1Cn1ccc2ccc(NC(=O)C(C)(C)c3ccccc3)cc21` had an inhibition at 3.3 µM of 23%.

`COc1cc(C(=O)O)ccc1Cn1ccc2ccc(NC(=O)OC3CCOC3)cc21` (configuration not stated): the inhibition at 3.3 µM came out at 70%.

In turn, `COc1cc(C(=O)O)ccc1Cn1ccc2ccc(NC(=O)C(c3ccccc3)c3ccccc3)cc21` returned an inhibition at 3.3 µM of 38%.

For `COc1cc(C(=O)O)ccc1Cn1ccc2ccc(NC(=O)NC(C)(C)C)cc21`, the inhibition at 3.3 µM turned out to be 24%.

For the molecule `CCCCCCNC(=O)Nc1ccc2ccn(Cc3ccc(C(=O)O)cc3OC)c2c1`, the inhibition at 3.3 µM worked out at 51%.

As to `COc1cc(C(=O)O)ccc1Cn1ccc2ccc(NC(=O)OC(C)(C)C)cc21`, testing at 3.3 µM gave an inhibition of 10%.

`COc1cc(C(=O)O)ccc1Cn1ccc2ccc(NC(=O)C(C)c3ccccc3)cc21` (configuration not stated): the inhibition at 3.3 µM came to 59%.

For another data set, the species on record is Cavia porcellus. Briefly: Percent inhibition of the LTE4- induced contraction of guinea pig tracheal spirals at the concentration of 5 uM. It is filed as functional. The following applies: Trachea. The essentials:
as §1
Take `COc1cc(C(=O)O)ccc1Cn1ccc2ccc(NC(=O)Cc3ccccc3)cc21`: the inhibition at 5 µM worked out at 71%.

In turn, `CCCCCCCC(=O)Nc1ccc2ccn(Cc3ccc(C(=O)O)cc3OC)c2c1` gave an inhibition at 5 µM of 53%.

`CCCC(=O)Nc1ccc2ccn(Cc3ccc(C(=O)O)cc3OC)c2c1`: the inhibition at 5 µM came out at 42%.

In turn, `C/C=C/C=C/C(=O)Nc1ccc2ccn(Cc3ccc(C(=O)O)cc3OC)c2c1` returned an inhibition at 5 µM of 28%.

As for `CCCCCCOc1ccc(COc2ccccc2C(=O)O)cc1`, at 5 µM the inhibition was 40%.

System in the next data set: not listed separately
Kind of data set: Selectivity ratio of the compound.
Details: not given
It is filed as functional.
For the molecule `CCCc1c(OCc2ccc(C(=O)O)cc2OC)ccc(C(C)=O)c1O`, the Selectivity ratio was 50.

`CCCCCCOc1ccc(COc2ccccc2C(=O)O)cc1`: the Selectivity ratio was found to be 10.

The species entered for a further data set is Cavia porcellus. Briefly: Percent inhibition of the LTE4- induced contraction of guinea pig tracheal spirals at the concentration of 0 uM; Not significant. In kind it is functional. The following applies: Trachea. In short, it runs like this:
as §1
Regarding `COc1cc(C(=O)O)ccc1Cn1ccc2ccc(NC(C)=O)cc21`, the inhibition result is “inactive”.

A further data set is filed under the species Cavia porcellus. Kind of data set: Percent inhibition of the LTE4- induced contraction of guinea pig tracheal spirals at the concentration of 0.1 uM. It is filed as functional. To be noted: Trachea. In short, it runs like this:
as §1
The molecule `COc1cc(C(=O)O)ccc1Cn1ncc2ccc(NC(=O)CC3CCCC3)cc21` came in with an inhibition at 0.1 µM of 83%.

As for `COc1cc(C(=O)O)ccc1Cn1ccc2ccc(NC(=O)CC3CCCC3)cc21`, the inhibition at 0.1 µM came out at 34%.

Turning to `COc1cc(C(=O)O)ccc1Cn1ncc2ccc(NC(=O)OC3CCCC3)cc21`, at 0.1 µM the inhibition was 65%.

`COc1cc(C(=O)O)ccc1Cn1ccc2ccc(NC(=O)OC3CCC3)cc21` yielded an inhibition at 0.1 µM of 27%.

For the next data set, the species on record is Cavia porcellus. Briefly: Percent inhibition of the LTE4- induced contraction of guinea pig tracheal spirals at the concentration of 1 uM. In kind it is functional. To be noted: Trachea. The essentials:
as §1
In the case of `COc1cc(C(=O)O)ccc1Cn1ccc2ccc(NC(=O)C3CCCC3)cc21`, the inhibition at 1 µM worked out at 58%.

Take `CCCCNC(=O)Nc1ccc2ccn(Cc3ccc(C(=O)O)cc3OC)c2c1`: 1 µM produced 39% inhibition.

Consider `CCCc1c(OCc2ccc(C(=O)O)cc2OC)ccc(C(C)=O)c1O`, for which the inhibition at 1 µM came to 38%.

The molecule `COc1cc(C(=O)O)ccc1Cn1ccc2ccc(NC(=O)NC3CCCC3)cc21` gave an inhibition at 1 µM of 73%.

The molecule `CCCCC(CC)C(=O)Nc1ccc2ccn(Cc3ccc(C(=O)O)cc3OC)c2c1` (configuration not stated) had an inhibition at 1 µM of 59%.

In the case of `CCC(C(=O)Nc1ccc2ccn(Cc3ccc(C(=O)O)cc3OC)c2c1)c1ccccc1` (configuration not stated), the inhibition at 1 µM is 65%.

The next data set deals with Cysteinyl leukotriene receptor (Cavia porcellus). Briefly: Inhibition of the LTE4- induced contraction of guinea pig tracheal spirals at 10 uM. The following applies: Trachea.
Molecule `COc1cc(C(=O)O)ccc1Cn1ccc2ccc(NC(=O)Nc3ccccc3C(F)(F)F)cc21` showed an inhibition of 42%.

`C#CCCC(=O)Nc1ccc2ccn(Cc3ccc(C(=O)O)cc3OC)c2c1` had an inhibition of 47%.

For `COc1cc(C(=O)O)ccc1Cn1ccc2ccc(NC(=O)Cc3cccs3)cc21`, the inhibition was 77%.

`COc1cc(C(=O)O)ccc1Cn1ccc2ccc(NC(=O)CCc3ccccc3)cc21` had an inhibition of 62%.

On to `COc1cc(C(=O)O)ccc1Cn1ccc2ccc(NC(=O)Cc3ccc(C(F)(F)F)cc3)cc21`, for which the inhibition was determined as 13%.

The molecule `COc1cc(C(=O)O)ccc1Cn1ccc2ccc(NC(=O)C(F)(F)C(F)(F)C(F)(F)F)cc21` yielded an inhibition of 40%.

The molecule `CCCCCCNc1ccc2ccn(Cc3ccc(C(=O)O)cc3OC)c2c1` displayed an inhibition of 52%.

In turn, `CCCC/N=C(\S)Nc1ccc2ccn(Cc3ccc(C(=O)O)cc3OC)c2c1` displayed an inhibition of 18%.

As for `CCN(CC)C(=O)Nc1ccc2ccn(Cc3ccc(C(=O)O)cc3OC)c2c1`, the inhibition amounted to 19%.

`CCCCCC(=O)Nc1ccc2cnn(Cc3ccc(C(=O)O)cc3)c2c1` yielded an inhibition of 62%.

Take `CCCCOC(=O)Nc1ccc2cn(Cc3ccc(C(=O)O)cc3OC)nc2c1`: the inhibition was 50%.

Consider `COc1cc(C(=O)O)ccc1Cn1ccc2ccc(NC(=O)CCCc3ccccc3)cc21`, for which the inhibition turned out to be 73%.

Regarding `COc1cc(C(=O)O)ccc1Cn1ccc2ccc(NC(=O)c3ccccc3)cc21`, the inhibition was found to be 14%.

On to `CCC(C(=O)Nc1ccc2cn(Cc3ccc(C(=O)O)cc3OC)nc2c1)c1ccccc1` (configuration not stated), for which the inhibition is 22%.

`CCCCCC(=O)Nc1ccc2nn(Cc3ccccc3C(=O)O)cc2c1` came in with an inhibition of 13%.

With `CCCCCC(=O)Nc1cccc2c1ccn2Cc1ccc(C(=O)O)cc1OC`, the inhibition was found to be 29%.

As to `CCCCC(C(=O)Nc1ccc2ccn(Cc3ccc(C(=O)O)cc3OC)c2c1)c1ccccc1` (configuration not stated), the inhibition worked out at 34%.

Molecule `COc1cc(C(=O)O)ccc1Cn1ccc2ccc(NC(=O)NCc3ccccc3)cc21` came in with an inhibition of 57%.

Consider `COc1cc(C(=O)O)ccc1Cn1ccc2ccc(NC(=O)Cc3ccc(Cl)cc3)cc21`, for which the inhibition turned out to be 44%.

The molecule `COc1cc(C(=O)O)ccc1Cn1ccc2ccc(NC(=O)Cc3ccc(C)cc3)cc21` displayed an inhibition of 29%.

The next data set shares this test system. Briefly: Inhibition of the LTE4- induced contraction of guinea pig tracheal spirals at 10 uM; Not significant. To be noted: Trachea.
For `COc1cc(C(=O)O)ccc1Cn1ccc2ccc(NC(=O)Nc3ccccc3)cc21`, the inhibition entry was “inactive”.

On to `CCCCN(C)C(=O)Nc1ccc2ccn(Cc3ccc(C(=O)O)cc3OC)c2c1`, for which the inhibition result is “inactive”.

Turning to `COc1cc(C(=O)O)ccc1Cn1ccc2ccc(NC(=O)Cc3ccc4ccccc4c3)cc21`, the inhibition result is “inactive”.

Consider `COc1cc(C(=O)O)ccc1Cn1ccc2ccc(NC(=O)Cc3ccc(-c4ccccc4)cc3)cc21`, for which the inhibition result was “inactive”.

`CCCCCC(=O)Nc1ccc2cn(Cc3ccccc3C(=O)O)nc2c1`: the inhibition entry is “inactive”.

For the molecule `CCCCCC(=O)Nc1ccc2c(cnn2Cc2ccc(C(=O)O)cc2)c1`, the inhibition entry is “inactive”.

Take `CCCCCCCCCC(=O)Nc1ccc2ccn(Cc3ccc(C(=O)O)cc3OC)c2c1`: the inhibition result was “inactive”.

With `COc1cc(C(=O)O)ccc1Cn1ccc2ccc(NC(=O)CCCC(C)=O)cc21`, the inhibition result was “inactive”.

Regarding `CCCCCC(=O)Nc1ccc2cnn(Cc3ccccc3C(=O)O)c2c1`, the inhibition entry is “inactive”.

`CCCCCC(=O)N(C)c1ccc2ccn(Cc3ccc(C(=O)O)cc3OC)c2c1`: the inhibition result was “inactive”.

`COc1cc(C(=O)O)ccc1Cn1ccc2ccc(NS(=O)(=O)Cc3ccccc3)cc21`: the inhibition entry is “inactive”.

On to `COc1cc(C(=O)O)ccc1Cn1ccc2ccc(NC(=O)CCCCCNC(C)=O)cc21`, for which the inhibition result is “inactive”.

As for `CCCCCC(=O)Nc1ccc2c(cnn2Cc2ccccc2C(=O)O)c1`, the inhibition result was “inactive”.

As for `CCCCCC(=O)Nc1ccc2cn(Cc3ccc(C(=O)O)cc3)nc2c1`, the inhibition result is “inactive”.

As for `COc1cc(C(=O)O)ccc1Cn1ccc2ccc(NC(=O)CCCCCCC(=O)O)cc21`, the inhibition entry is “inactive”.

On to `COC(=O)Nc1ccc2ccn(Cc3ccc(C(=O)O)cc3OC)c2c1`, for which the inhibition entry was “inactive”.

In the case of `CCCCCC(=O)Nc1ccc2nn(Cc3ccc(C(=O)O)cc3)cc2c1`, the inhibition result is “inactive”.

As for `COc1cc(C(=O)O)ccc1Cn1ccc2ccc(NC(=O)Cc3ccc(OC)c(OC)c3)cc21`, the inhibition result is “inactive”.
